The values below come from ChEMBL document CHEMBL1144886, “Structure-based design, synthesis, and antimicrobial activity of indazole-derived SAH/MTA nucleosidase inhibitors” (J Med Chem, 2003).

The Ki is a dissociation constant, usually derived from enzyme kinetics or from competition with a known ligand. A higher Ki goes with a looser hold on the target. For orientation: MIC means the least concentration at which growth counts as inhibited. A low value points to inhibition by little substance.

For assay [1], the target named is 5'-methylthioadenosine/S-adenosylhomocysteine nucleosidase (Escherichia coli O157:H7, UniProt P0AF14). The experiment in a line: Inhibition of Escherichia coli S-adenosyl homocysteine/methylthioadenosine nucleosidase (MTA/SAH nucleosidase). The method, boiled down: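 Recombinant His-tagged E. coli enzyme (IPTG-induced in E. coli, IMAC-purified), 50 pM, incubated 10 min at room temperature with 2.5 μM MTA and inhibitor at 0.005–100 μM; 200 μL final volume. Reaction stopped with TFA. Remaining MTA quantified by RP-HPLC (C8) peak integration, and turnover plotted for IC50. Ki derived using Km 1.0 μM for MTA.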
Chain of 5'-methylthioadenosine/S-adenosylhomocysteine nucleosidase (P0AF14 whole entry): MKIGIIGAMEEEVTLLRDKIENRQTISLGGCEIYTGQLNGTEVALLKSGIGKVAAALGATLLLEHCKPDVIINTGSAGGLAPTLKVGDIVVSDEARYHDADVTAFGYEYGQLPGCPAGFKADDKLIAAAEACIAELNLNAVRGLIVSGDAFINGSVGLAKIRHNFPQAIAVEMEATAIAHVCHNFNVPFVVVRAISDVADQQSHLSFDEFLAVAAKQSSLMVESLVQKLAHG

In the next assay the test system is Neisseria meningitidis. The experiment in a line: Minimum inhibitory concentration against Neisseria meningitidis. Type of assay: functional.
The test system of the next assay is Streptococcus pneumoniae. The experiment in a line: Minimum inhibitory concentration against Streptococcus pneumoniae. Type of assay: functional.
A further assay has as its system Streptococcus pyogenes. The experiment in a line: Minimum inhibitory concentration against Streptococcus pyogenes. The assay is classed as functional.

Each structure is given as a SMILES string. In brackets after ≈: the same amount, converted by molar mass.

In assay [1], `CC(C)CNc1cc(NS(=O)(=O)c2cccc(-c3cccc(CCO)c3)c2)cc2c(Cl)[nH]nc12` gave an inhibition constant (Ki) of 0.025 µM. Same read-out and setting: in the case of `Cc1n[nH]c2ccc(NS(=O)(=O)c3ccc(Cl)cc3)cc12` it was 4 µM; in that of `CN(C)c1cccc2c(S(=O)(=O)Nc3ccc4c[nH]nc4c3)cccc12`, 1 µM. For the molecule `Cc1n[nH]c2c(NCC(C)C)cc(NS(=O)(=O)c3cccc(-c4ccccc4)c3)cc12`, in assay [1], the affinity corresponds to a Ki of 0.498 µM.

In assay [1], `Cc1nccc(-c2cccc(S(=O)(=O)Nc3cc(NCC(C)C)c4[nH]nc(C)c4c3)c2)n1` registered a Ki of 0.191 µM. On the same count and under the same terms, as for `O=S(=O)(Nc1cc(NCc2ccccc2)c2[nH]nc(Cl)c2c1)c1ccc(Cl)cc1`, the figure is 1.8 µM; as for `Cc1nccc(-c2cccc(S(=O)(=O)Nc3cc(NCC(C)C)c4n[nH]c(Cl)c4c3)c2)n1`, 0.036 µM; as for `CN(C)c1cccc2c(S(=O)(=O)Nc3ccc4[nH]ncc4c3)cccc12`, 2.8 µM. Still for that read-out and setting: in the case of `CSc1cccc(-c2cccc(S(=O)(=O)Nc3cc(NCC(C)C)c4[nH]nc(Cl)c4c3)c2)c1` it was 0.017 µM. `Cc1cc(-c2cccc(S(=O)(=O)Nc3cc(NCC(C)C)c4n[nH]c(Cl)c4c3)c2)ccc1Cl` returned a Ki in assay [1] of 0.0039 µM. Further, the MIC against Neisseria meningitidis, against Streptococcus pneumoniae and with Streptococcus pyogenes was 7.5 µM (≈ 3.78 µg/mL) each time. For `Cc1cc(-c2cccc(S(=O)(=O)Nc3cc(NCC(C)C)c4n[nH]c(Cl)c4c3)c2)ccc1F`, in assay [1], the inhibition constant Ki is 0.0146 µM. In assay [1], `CC(C)CNc1cc(NS(=O)(=O)c2cccc(-c3ccc(Cl)c(Cl)c3)c2)cc2c(Cl)[nH]nc12` showed a Ki of 0.0016 µM. Also, the minimum inhibitory concentration (MIC) turned out to be 1.88 µM (≈ 0.982 µg/mL) against Neisseria meningitidis, 7.5 µM (≈ 3.93 µg/mL) against Streptococcus pneumoniae and 7.5 µM (≈ 3.93 µg/mL) in the assay on Streptococcus pyogenes.

With `O=S(=O)(Nc1cc(NCCc2ccccc2)c2[nH]nc(Cl)c2c1)c1ccc(Cl)cc1`, the Ki in assay [1] amounted to 2.3 µM. This lies in the single-digit micromolar range.

`O=S(=O)(Nc1cc(NCC2CC2)c2[nH]nc(Cl)c2c1)c1ccc(Cl)cc1` had a Ki in assay [1] of 0.5 µM. The molecule `CC(C)CNc1cc(NS(=O)(=O)c2cccc(-c3ccncc3)c2)cc2c(Cl)[nH]nc12` displayed a Ki in assay [1] of 0.052 µM. Further, the MIC in the assay with Neisseria meningitidis is 10 µM (≈ 4.56 µg/mL); against Streptococcus pyogenes, above 20 µM. `Cc1cccc(-c2cccc(S(=O)(=O)Nc3cc(NCC(C)C)c4n[nH]c(Cl)c4c3)c2)c1` showed a Ki in assay [1] of 0.036 µM. For `CC(C)CNc1cc(NS(=O)(=O)c2cccc(-c3ccc(Cl)cc3)c2)cc2c(Cl)[nH]nc12`, the Ki in assay [1] is 0.0125 µM. The values for the MIC against Neisseria meningitidis, in the assay on Streptococcus pneumoniae and against Streptococcus pyogenes were 2.5 µM (≈ 1.22 µg/mL), 2.5 µM (≈ 1.22 µg/mL) and 1.25 µM (≈ 0.612 µg/mL), respectively. Turning to `CC(C)CNc1cc(NS(=O)(=O)c2cccc(-c3cnc4ccccc4c3)c2)cc2c(Cl)[nH]nc12`, the affinity in assay [1] corresponds to a Ki of 0.0108 µM. This lies in the double-digit nanomolar range. For `CCNc1cc(NS(=O)(=O)c2ccc(Cl)cc2)cc2c(Cl)[nH]nc12`, the Ki in assay [1] came to 2.7 µM. This Ki is about 250-fold higher than that of the molecule before.

In assay [1], `CC(C)(C)CCNc1cc(NS(=O)(=O)c2ccc(Cl)cc2)cc2c(Cl)[nH]nc12` yielded a Ki of 6.5 µM. Against the preceding molecule, the Ki is about 2.4-fold higher. In assay [1], `Cc1n[nH]c2c(NCC(C)C)cc(NS(=O)(=O)c3cccc(-c4ccncc4)c3)cc12` came in with a Ki of 0.24 µM.

As for `Cc1n[nH]c2c(NCC(C)C)cc(NS(=O)(=O)c3cccc(-c4cccc(C(F)(F)F)c4)c3)cc12`, in assay [1], the Ki was determined as 0.02 µM. The minimal inhibitory concentration (MIC) with Neisseria meningitidis is 20 µM (≈ 10.1 µg/mL); in the assay with Streptococcus pyogenes it was above 20 µM. The matching figures for `CC(C)CNc1cc(NS(=O)(=O)c2cccc(-c3ccccc3)c2)cc2c(Cl)[nH]nc12`: 0.094 µM, 2.5 µM (≈ 1.14 µg/mL) and above 20 µM. Take `CC(C)CNc1cc(NS(=O)(=O)c2cccc(-c3ccc(F)c(F)c3)c2)cc2c(Cl)[nH]nc12`: in assay [1], the Ki was found to be 0.0081 µM.

In turn, `CC(=O)Nc1cc(NS(=O)(=O)c2ccc(Cl)cc2)cc2c(Cl)[nH]nc12` yielded an inhibitory constant (Ki) in assay [1] of 11 µM. The MIC in the assay on Neisseria meningitidis was 5 µM (≈ 2 µg/mL); against Streptococcus pneumoniae it was 5 µM (≈ 2 µg/mL); in the assay on Streptococcus pyogenes, 7.5 µM (≈ 2.99 µg/mL). Regarding `CN(C)c1cccc2c(S(=O)(=O)Nc3ccc4[nH]nc(Cl)c4c3)cccc12`, the Ki in assay [1] is 22 µM. Consider `Cc1cc(-c2cccc(S(=O)(=O)Nc3cc(NCC(C)C)c4n[nH]c(Cl)c4c3)c2)ccn1`, for which the affinity in assay [1] corresponds to a Ki of 0.0285 µM. This Ki is about 770-fold lower than that of the molecule before.

The molecule `CCc1cccc(-c2cccc(S(=O)(=O)Nc3cc(NCC(C)C)c4[nH]nc(C)c4c3)c2)c1` showed a Ki in assay [1] of 0.125 µM. In assay [1], `Cc1cccc(-c2cccc(S(=O)(=O)Nc3cc(NCC(C)C)c4[nH]nc(C)c4c3)c2)c1` yielded an inhibition constant Ki of 0.1 µM. The results for the minimal inhibitory concentration (MIC) against Neisseria meningitidis and with Streptococcus pyogenes were 20 µM (≈ 8.97 µg/mL) and above 20 µM, respectively. Molecule `Cc1n[nH]c2ccc(NS(=O)(=O)c3cccc4c(N(C)C)cccc34)cc12` showed a Ki in assay [1] of 64 µM. Still for that read-out and setting: in the case of `O=S(=O)(Nc1ccc2[nH]nc(Cl)c2c1)c1ccc(Cl)cc1` it was 5.2 µM.

`CC(C)CNc1cc(NS(=O)(=O)c2ccc(Cl)cc2)cc2c(Cl)[nH]nc12` showed a Ki in assay [1] of 0.76 µM. The MIC was 5 µM (≈ 2.07 µg/mL) in the assay with Neisseria meningitidis and above 20 µM in the assay on Streptococcus pyogenes. For the molecule `CC(C)CNc1cc(NS(=O)(=O)c2cccc(-c3ccc(F)c(Cl)c3)c2)cc2c(Cl)[nH]nc12`, in assay [1], the inhibitory constant (Ki) was determined as 0.0034 µM. In addition, the MIC in the assay with Neisseria meningitidis was 1.88 µM (≈ 0.951 µg/mL); in the assay with Streptococcus pneumoniae, 3.75 µM (≈ 1.9 µg/mL); against Streptococcus pyogenes it was 3.75 µM (≈ 1.9 µg/mL). `CC(C)CNc1cc(NS(=O)(=O)c2cccc(-c3cccc(C(F)(F)F)c3)c2)cc2c(Cl)[nH]nc12` gave a Ki in assay [1] of 0.011 µM. Same read-out and setting: in the case of `CC(C)=CCNc1cc(NS(=O)(=O)c2ccc(Cl)cc2)cc2c(Cl)[nH]nc12` it was 2.2 µM. Molecule `CC(C)CNc1cc(NS(=O)(=O)c2cccc(-c3ccc(C(F)(F)F)cc3)c2)cc2c(Cl)[nH]nc12` gave a Ki in assay [1] of 0.013 µM. The figures for the minimal inhibitory concentration (MIC) in the assay with Neisseria meningitidis and with Streptococcus pyogenes were 5 µM (≈ 2.61 µg/mL) and above 20 µM, respectively. In turn, `CC(C)CCNc1cc(NS(=O)(=O)c2ccc(Cl)cc2)cc2c(Cl)[nH]nc12` displayed a Ki in assay [1] of 4.9 µM. On to `O=S(=O)(Nc1ccc2c[nH]nc2c1)c1ccc(Cl)cc1`, for which affinity in assay [1] was put at a Ki of 17 µM. Turning to `CC(C)(C)CNc1cc(NS(=O)(=O)c2ccc(Cl)cc2)cc2c(Cl)[nH]nc12`, the affinity in assay [1], expressed as Ki, was 1.2 µM. Against the preceding molecule, the Ki is about 14-fold lower.

For `O=S(=O)(Nc1ccc2[nH]ncc2c1)c1ccc(Cl)cc1`, the inhibition constant Ki in assay [1] was 27 µM. This Ki lies about 22-fold higher than the previous one.
